High-throughput results (PubChem BioAssay)
HNF4A DNA FP: change in binding of human HNF4 alpha to DNA. 360,000 compounds, 0.3% hits. activity change, % at 10 µM. AID 1224865. HNF4a-FITC DNA binding, fluorescence polarization, 1 h; in the data active means activity change above about 30%, passing the limit was not always enough
CSN deneddyl inh: inhibitors of human CSN-mediated cullin deneddylation. Q92905. 360,000 compounds, 0.38% hits. Purified CSN, SCF-Nedd8-OG deneddylation, fluorescence polarization. inhibition, % at 12.5 µM;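 active means pattern-corrected inhibition above about 35%, with an unprinted fluorescence ratio check between 0.5 and 1.5, limit read from the data, passing the limit was not always enough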;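 further: 0% = enzyme with substrate and 100% = substrate without enzyme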
Target sequence (Q92905 whole entry, looked up, one chain of several): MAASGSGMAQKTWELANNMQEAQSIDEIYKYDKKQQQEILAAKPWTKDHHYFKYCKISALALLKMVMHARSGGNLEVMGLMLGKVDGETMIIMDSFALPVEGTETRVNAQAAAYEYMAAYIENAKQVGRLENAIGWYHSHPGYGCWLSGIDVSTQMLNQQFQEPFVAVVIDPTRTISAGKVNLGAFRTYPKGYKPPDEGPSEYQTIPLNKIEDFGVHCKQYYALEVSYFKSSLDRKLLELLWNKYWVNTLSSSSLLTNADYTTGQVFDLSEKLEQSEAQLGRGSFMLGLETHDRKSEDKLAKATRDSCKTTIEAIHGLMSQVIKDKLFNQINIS
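Assay system: purified human Csn5 enzyme expressed in HEK293T cells; measure: % inhibition; also added: SCFSkp2-Nedd8OG substrate at 10 nM final; technique: fluorescence polarization; times: reaction 90 min, room temperature; medium: Tris buffer pH 7.5, NaCl, DTT, Tween-20, trehalose, ovalbumin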
Rpn11 block: inhibitors of human proteasome Rpn11. O00487. inhibition, % at 20 µM. 360,000 compounds, 0.59% hits. human 26S proteasome, Ub4-pepOG fluorescence polarization; 20S core pre-blocked with epoxomicin;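 active means inhibition at 20 µM, scaled to each plate's controls, above about 33%, limit read from the data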
Target sequence (O00487 whole entry, looked up): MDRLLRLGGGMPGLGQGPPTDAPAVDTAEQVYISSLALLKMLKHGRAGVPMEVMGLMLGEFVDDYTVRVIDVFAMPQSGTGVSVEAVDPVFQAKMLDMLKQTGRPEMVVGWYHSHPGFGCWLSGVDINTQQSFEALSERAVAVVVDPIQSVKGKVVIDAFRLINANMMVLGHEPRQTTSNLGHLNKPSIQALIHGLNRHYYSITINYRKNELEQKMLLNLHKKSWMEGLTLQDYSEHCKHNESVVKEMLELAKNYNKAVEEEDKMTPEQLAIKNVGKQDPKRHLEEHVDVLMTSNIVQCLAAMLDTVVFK
TPT1 inhibitor: inhibitors of Candida albicans tRNA 2'-phosphotransferase TPT1; AID 1962; 300,000 compounds, 0.81% hits; inhibition, % at 5 µM; recombinant caTPT1, FP RNA substrate dephosphorylation;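 active means inhibition above the mean of all tested compounds plus 3 SD, set per screening campaign, cut at about 24% in these data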;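 further: plate controls were DMSO alone for no effect and ferristatin control at 100 nM for full effect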
The depositor's hits bear a star; x = not tested or not shown. This is a sample that favours compounds with a hit; in the whole collection about 1.5% have one here.

SMILES | HNF4A DNA FP | CSN deneddyl inh | Rpn11 block | TPT1 inhibitor
CC[C@H](NC(=O)CC[C@H]1O[C@@H](n2cnc3c(NC(=O)c4ccccc4)ncnc32)[C@H](O)[C@@H]1O)c1ccccc1 | 0 | 2 | 0 | x
Cc1onc(-c2ccccc2Cl)c1C(=O)NCc1ccco1 | -12 | 49* | -18 | 4
COCCn1c(N)c(C#N)c2nc3ccccc3nc21 | -1 | 0 | 7 | 0
CCN=C1SC(C(=O)Nc2ccc(Cl)c(Cl)c2)CC(=O)N1CC (centres undefined) | -1 | 79* | 1 | 3
CCc1nc2c(OCc3ccc(F)cc3)cccn2c1N(C)C(=O)c1ccc(C)cc1 | -2 | 0 | 10 | x
COc1ccc(N=C2NC(=O)/C(=C/C=C/c3ccccc3)S2)cc1 | 3 | 4 | 0 | -1
Clc1ccc2nc(-c3ccco3)c(Cc3ccccc3)n2c1 | 0 | 36* | 5 | x
Cc1c(C(=O)Nc2nc(-c3ccccn3)cs2)oc2ccccc12 | -1 | 7 | 42* | x
Cc1cc(NCCCOC(C)C)n2c(nc3ccccc32)c1C#N | 9 | 52* | 35 | 3
CN(C)S(=O)(=O)c1ccc(NC(=O)COc2cccc3c2OC(C)(C)C3)cc1 | -2 | 1 | -3 | x
Cc1cccc(NC(=O)COc2coc(CN3CCc4ccccc4C3)cc2=O)c1 | 2 | 8 | 3 | 0
O=[N+]([O-])c1ccc(Cl)c(-c2ccc(/C=N/n3cnnc3)o2)c1 | -2 | 3 | -14 | -1
Cc1cc(=O)oc2cc(OCC(=O)c3ccccc3)ccc12 | -4 | -1 | 0 | 0
CCCCCCCCCCCCCCCCn1cc[n+](C)c1 | 24 | 7 | 97* | 0
CCCCCCCCC(=O)c1c(OC)oc(C=O)cc1=O | 92 | 68* | x | x
Cn1ccnc1COc1ccc(C=O)cc1 | 4 | 1 | 0 | 0
CC1CN(CC(O)c2ccc(Br)cc2)CCO1 (centres undefined) | 1 | -3 | 1 | x
COc1ccc(N(C(=O)c2ccncc2)S(=O)(=O)c2ccc(F)cc2)cc1 | 7 | 85* | -2 | -3
CCOCCn1c(CN2CCN(c3ccc(F)cc3)CC2)nc2c1c(=O)n(C)c(=O)n2C | 1 | -6 | 4 | -5
CCN1/C(=C/C=C2/SC(=Nc3cccc4ncccc34)N(C)C2=O)Sc2ccccc21 | 104 | 50* | x | x
O=C(NCCC1=CCCCC1)C1CCC(CNc2c(N3CCCC3)c(=O)c2=O)CC1 (centres undefined) | 29* | 4 | 4 | 2
C#Cc1cccc(C(=O)N2CCCC(C(=O)c3ccc(OC)cc3C)C2)c1 (centres undefined) | -3 | -2 | 4 | -2
CC1(C)CC(c2nc(-c3ccccc3)cs2)CCS1 (centres undefined) | 17 | 97* | 0 | 3
Cc1ccc2cc3c(N)c(C(=O)N4CC(=O)Nc5ccccc54)sc3nc2c1 | x | x | x | 34*
CC1CCCN(S(=O)(=O)c2ccc(NC(=O)C3CCN(C(=O)c4ccco4)CC3)cc2)C1 (centres undefined) | 2 | -4 | 5 | 1
SMILES | HNF4A DNA FP | CSN deneddyl inh | Rpn11 block | TPT1 inhibitor
Oc1oc(-c2cccc3ccccc23)nc1/C=N/c1nccs1 | -2 | 13 | 34 | 31*
Cc1cccc(C(=O)NC(=S)Nc2ccccc2C(=O)O)c1 | 8 | 78* | -4 | -3
O=C(NC(=S)Nc1ccc2[nH]c(=O)[nH]c2c1)c1ccccc1[N+](=O)[O-] | -1 | -5 | 9 | -5
CC(C)Cn1c(N)c(C(=O)COC(=O)c2c(O)c(Cl)cc(Cl)c2Cl)c(=O)n(C)c1=O | -3 | -1 | 14 | x
CC(=O)c1sc2nsc(SCCN3CCCCC3)c2c1N | 1 | 2 | 2 | -8
C#CCOCCOCCOCCNc1nc(N2CCN(C(=O)CCCCCCCCCCNC(=O)[C@@H](CCSC)n3cc(CCO)nn3)CC2)nc(N2CCN(C(=O)CCCCCCCCCCNC(=O)[C@H]([C@@H](C)CC)n3cc(CCCCN=C(N)N)nn3)CC2)n1 | 212 | 139* | 87* | -4
Cc1cc(-c2ccccc2)nc(Nc2nc3c(C)cccc3c(=O)[nH]2)n1 | 53* | 14 | 30 | x
CCN1C(=O)[C@@H]2[C@@H]3CN(S(=O)(=O)c4ccc(C)cc4)[C@@H](c4cccc5ccccc45)[C@@H]3C(=O)C[C@@H]2C1=O | -3 | -2 | -2 | x
O=C(N/N=C/c1ccc(F)cc1)c1ccccc1 | 2 | 6 | -2 | 1
CN1CCN(C(=O)c2cnc(Cc3c[nH]c4ccccc34)c(I)c2)CC1 | 7 | 62* | -3 | x
COc1cccc(CN(C)CCCn2ccc(NC(=O)OCc3ccccc3)nc2=O)c1 | 2 | 1 | 4 | x
O=C(O)c1ccc(N2C(=O)/C(=C/c3ccc(-c4ccc([N+](=O)[O-])cc4)o3)C=C2c2ccccc2)cc1 | -34 | 94 | 78* | 17
CCc1nnc(NC(=O)CSc2nnc3scc(-c4ccc(C)cc4)n23)s1 | -1 | 6 | 1 | -1
Cc1ccc2c(c1)N(Cc1cccc(C#N)c1)C=NS2(=O)=O | -2 | 100* | -6 | -2
COc1ccc(N2CCN(c3ccc(C(N)=O)cc3[N+](=O)[O-])CC2)cc1 | -3 | 75* | -7 | -2
FC(F)(F)c1cnc(Sc2nc3nccc(-c4ccc(Cl)cc4)n3n2)c(Cl)c1 | -1 | 1 | -1 | 1
COc1cc(C=Nc2cccc(C)c2)c(O)c([N+](=O)[O-])c1 | -3 | -8 | 39* | 4
O=C(Nc1ccccc1N1CCCC1)c1ccccc1F | 38* | 0 | -3 | -2
O=C(Nc1c(-c2ccc3c(c2)OCO3)[nH][nH]c1=O)c1ccccc1 | 3 | -1 | 15 | x
Cc1ccc(C)n1-c1cccc(C(=O)O)c1 | x | x | x | 51*
CCOC(=O)C1=CCN(S(=O)(=O)c2ccccc2)C1c1ccccc1 (centres undefined) | -1 | 121* | -2 | x
CCOC(=O)c1ccc(NC(=O)Nc2ccc3c(c2)OCCO3)cc1 | -1 | -4 | 5 | 5
CC1(c2nnnn2-c2ccc3c(c2)OCCO3)CCC(=O)N1CCCn1ccnc1 (centres undefined) | -1 | 102* | x | x
CCCCN1C(=O)/C(=C/C=C2\Oc3ccccc3N2CC)SC1=S | 117 | 6 | x | x
CCN(CC(=O)Nc1ccccc1C(F)(F)F)C(=O)c1ccc(NC(=O)c2cccs2)cc1 | -1 | -2 | 9 | x
SMILES | HNF4A DNA FP | CSN deneddyl inh | Rpn11 block | TPT1 inhibitor
COc1ccc(C2C(C#N)=C(C)NC3=C2C(=O)CC(C)(C)C3)cc1 (centres undefined) | 1 | 102* | -2 | -7
OC(COCc1ccccc1)CN1CCCC1 (centres undefined) | 4 | 37* | -1 | 2
O=C(CCn1c(=S)[nH]c2ccccc2c1=O)Nc1cccc(Cl)c1 | -2 | 0 | -6 | -2
COC(=O)CCCCCN1C(=O)NC(C2CC2)C(C(=O)OCc2ccccc2)=C1C (centres undefined) | 2 | 0 | 4 | -3
CCOc1cc(/C=C2/C(=N)N3C(=NC2=O)SN=C3S(C)(=O)=O)ccc1OC(=O)c1ccco1 | 34 | 25 | 62* | 8
O=C(COc1ccc2c(-c3ccccc3)cc(=O)oc2c1)Nc1ccc(CCO)cc1 | 16 | 66* | 9 | -1
COC1=CC(=O)[C@@]2([C@@H]1O)[C@@H](Cl)C[C@]13C(OC)=C(OC)C(=O)C[C@]21CCN3C | -4 | 1 | 1 | x
CCOc1ccc(-n2c(SCC(=O)N3CCc4ccccc43)nnc2-c2c[nH]c3ccccc23)cc1 | 38* | 141* | 5 | 0
